The target of data set [1] is T1, Potassium voltage-gated channel subfamily A member 3 (Homo sapiens, UniProt P22001). The data set is described as follows: Inhibition of outward potassium currents (IKn) in human T-lymphocyte N-type potassium channels. Type of data set: functional. In a few lines:
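Whole-cell patch clamp held at -80 mV, with 150 ms steps to 30 mV once per minute and stabilization for >6 min. Test agent was perfused at one fixed concentration per cell for 6 min. The first pulse gave closed-channel block and the next gave open-channel block. Peak outward current was compared with predrug current as percent blocked. IC50 was fitted from n > 9 data points.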

For data set [2], the target named is T1, Potassium voltage-gated channel subfamily A member 3. The data set is described as follows: Concentration inhibiting [125I]ChTX (charybdotoxin) binding to N-type potassium channel.
Data set [3] is described as follows: Inhibition of [3H]dofetilide binding to guinea pig cardiac potassium (K+) channels. Set-up: species or system Cavia porcellus. In outline: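 Radioligand binding of [3H]dofetilide to guinea pig cardiac myocytes, run by a previously published method. The IC50 is reported as the mean of at least two determinations.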
The species named for data set [4] is Cavia porcellus. The data set is described as follows: Inhibition of [3H]dofetilide binding to cardiac potassium (K+) channels at 400 nM.
Data set [5] is described as follows: Acid dissociation constant was determined. The class given is ADME.
A short description of data set [6]: Partition coefficient (logP) (HPLC). Conditions: octanol/water. The class given is physicochemical.
The species entered for data set [7] is Cavia porcellus. The experiment in a line: Inhibition of [3H]dofetilide binding to guinea pig cardiac myocytes potassium (K+) channels at 400 nM.

T1 sequence (P22001 whole entry, the tested form may be a part): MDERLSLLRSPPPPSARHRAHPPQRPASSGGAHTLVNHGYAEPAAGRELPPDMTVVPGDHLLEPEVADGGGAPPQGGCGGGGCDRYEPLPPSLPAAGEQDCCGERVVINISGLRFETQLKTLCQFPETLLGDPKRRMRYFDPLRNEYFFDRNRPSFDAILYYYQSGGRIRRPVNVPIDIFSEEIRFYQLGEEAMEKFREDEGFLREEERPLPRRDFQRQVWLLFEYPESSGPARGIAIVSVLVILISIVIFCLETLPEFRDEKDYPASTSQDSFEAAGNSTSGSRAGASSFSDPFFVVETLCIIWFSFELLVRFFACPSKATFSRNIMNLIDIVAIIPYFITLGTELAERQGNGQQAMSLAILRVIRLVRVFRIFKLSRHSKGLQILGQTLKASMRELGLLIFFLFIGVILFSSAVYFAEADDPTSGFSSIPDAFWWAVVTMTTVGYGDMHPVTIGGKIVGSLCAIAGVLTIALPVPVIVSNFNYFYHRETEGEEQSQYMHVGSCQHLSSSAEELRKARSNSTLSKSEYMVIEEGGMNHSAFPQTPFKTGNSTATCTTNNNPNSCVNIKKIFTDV

As a reminder, the IC50 is the concentration that inhibits the measured activity by half. A higher IC50 goes with a need for much substance. For the compound `C[N+](C)(C)CCC/N=c1\ccn(Cc2ccccc2Cl)c2cc(Cl)ccc12`, the results for the IC50 in data set [1] and in data set [2] were over 10000 nM and over 30000 nM, respectively.
In the case of `CCCCC/N=c1\ccn(Cc2ccc(Cl)cc2)c2c(F)cccc12`, the IC50 in data set [3] was 310 nM.
As for `CCCCC/N=c1\ccn(Cc2ccc(Cl)cc2)c2ccc(C(F)(F)F)cc12`, the IC50 was found to be 213 nM in data set [1], 340 nM in data set [2] and 140 nM in data set [3].
On to `CCN(CC)CC/N=c1\ccn(Cc2ccccc2Cl)c2cc(Cl)ccc12`, for which the IC50 in data set [3] was found to be 57 nM.
What is called inhibition is the drop in the measured response relative to a control, in per cent. Higher therefore signals strong suppression. Consider `CCCC/N=c1\ccn(Cc2ccccc2)c2cc(Cl)ccc12`, for which the IC50 in data set [1] is 2620 nM; in data set [2], 198 nM. The inhibition in data set [4] was found to be 24%.
As a reminder, the pKa is the negative logarithm of the acid dissociation constant. As usually defined, the logP is a log measure of how a compound divides between an organic and an aqueous phase. Read a low logP as lower lipophilicity. For `CCCCCCNc1cc[n+](-c2ccccc2)c2c(-c3ccccc3)cccc12`, the pKa in data set [5] is 9.58. In data set [2], this compound showed an IC50 of 930 nM. This compound also gave a logP in data set [6] of 3.89.
Taken in the same sequence, the figures for `CCCCCCOc1cc[n+](Cc2ccccc2)c2cc(Cl)ccc12` were 11.2, 828 nM and 3.62.
Regarding `CCCCC/N=c1\ccn(Cc2ccc(Cl)cc2)c2ccc(OC)cc12`, in data set [3], the IC50 is 1990 nM.
Consider `CCCCCC/N=c1\ccn(Cc2ccccc2)c2cc(Cl)ccc12`, for which the IC50 in data set [1] stood at 335 nM; in data set [2], 32 nM; in data set [3], 820 nM. Moreover, in data set [5], the pKa is 11.5.
Turning to `C/N=c1\ccn(Cc2ccccc2)c2cc(Cl)ccc12`, the IC50 in data set [2] was over 5000 nM. The inhibition in data set [7] stood at 24%.
In the case of `Clc1ccc(C/N=c2\ccn(Cc3ccccc3Cl)c3cc(Cl)ccc23)c(Cl)c1`, the IC50 turned out to be 259 nM in data set [1], 550 nM in data set [2] and 2380 nM in data set [3].
With `CCCCCCCC/N=c1\ccn(Cc2ccccc2)c2cc(Cl)ccc12`, the 50% inhibitory concentration (IC50) in data set [1] turned out to be 351 nM; in data set [2], 280 nM; in data set [3] it was 2400 nM.
`N=c1ccn(Cc2ccccc2)c2cc(Cl)ccc12` returned a half-maximal inhibitory concentration (IC50) in data set [2] of over 8000 nM.
Consider `CCCCCC/N=c1\ccn(Cc2ccccc2)c2ccc(OC)cc12`, for which the IC50 worked out at 267 nM in data set [1], 47 nM in data set [2] and 680 nM in data set [3].
As to `Clc1ccc2/c(=N/C34CC5CC(CC(C5)C3)C4)ccn(Cc3ccccc3)c2c1`, the IC50 in data set [2] was found to be 1170 nM; in data set [3], 157 nM.
For the compound `CCC/N=c1\ccn(Cc2ccccc2)c2cc(Cl)ccc12`, the IC50 came to 3160 nM in data set [1] and 544 nM in data set [2].
As for `CCCC/N=c1\ccn(CCCc2ccccc2)c2cc(Cl)ccc12`, in data set [5], the pKa came out at 11.4. For the same compound, the IC50 in data set [2] amounted to 471 nM. For the same compound, in data set [6], the logP worked out at 3.82.
For `CC(C)C/N=c1\ccn(Cc2ccccc2)c2cc(Cl)ccc12`, the figures for the 50% inhibitory concentration (IC50) in data set [2] and in data set [3] were 206 nM and 2000 nM, respectively.
For the compound `CCCCCC/N=c1\ccn(Cc2ccc(Cl)cc2)c2cc(Cl)ccc12`, the IC50 in data set [2] is 100 nM; in data set [3], 3230 nM.
In the case of `CCCCCC/N=c1\ccn(Cc2ccccc2Cl)c2cc(Cl)ccc12`, the values for the IC50 in data set [1], in data set [2] and in data set [3] were 216 nM, 190 nM and 780 nM, respectively.
Compound `CCCCCC/N=c1\ccn(Cc2ccccc2)c2c(OC)cccc12` gave an IC50 in data set [3] of 210 nM.
For `CCCCC/N=c1\ccn(C2CCc3ccccc32)c2cc(Cl)ccc12` (stereo not given), the half-maximal inhibitory concentration (IC50) in data set [2] was determined as 2300 nM; in data set [3], 870 nM.
In data set [2], `O=C(O)CC/N=c1\ccn(Cc2ccccc2Cl)c2cc(Cl)ccc12` returned a half-maximal inhibitory concentration (IC50) of over 10000 nM.
Consider `CCCCCCNc1cc[n+](C)c2c(-c3ccccc3)cccc12`, for which the IC50 in data set [1] turned out to be 602 nM; in data set [2], 240 nM; in data set [3] it was 223 nM.
With `CCCCCC/N=c1\ccn(Cc2ccc(Cl)c(Cl)c2)c2cc(Cl)ccc12`, the figures for the 50% inhibitory concentration (IC50) in data set [1], in data set [2] and in data set [3] were 231 nM, 310 nM and over 3500 nM, respectively. In addition, in data set [5], the pKa worked out at 11.5. In addition, the logP in data set [6] was 4.64.
As for `CC(C)CCCC(C)/N=c1\ccn(Cc2ccccc2)c2cc(Cl)ccc12` (stereo not given), the values for the IC50 in data set [1], in data set [2] and in data set [3] were 1680 nM, 817 nM and 175 nM, respectively.
On to `CCCCC/N=c1\ccn(Cc2ccc(Cl)cc2)c2cc(C(F)(F)F)ccc12`, for which the IC50 in data set [2] came to 239 nM; in data set [3], 90 nM.
Compound `CCCCCCOc1ccc(Cc2ccccc2)c2ccccc12` had an IC50 in data set [2] of over 5000 nM.
`CCCCC/N=c1\ccn(Cc2ccccc2)c2cc(Cl)ccc12`: the figures for the IC50 in data set [1] and in data set [3] were 250 nM and 1300 nM, respectively.
In the case of `CCCCCC/N=c1\ccn(Cc2ccc(OC)cc2)c2cc(Cl)ccc12`, the results for the IC50 in data set [1] and in data set [2] were 329 nM and 88 nM, respectively.
In the case of `Clc1ccc(/N=c2\ccn(Cc3ccccc3Cl)c3cc(Cl)ccc23)c(Cl)c1`, the IC50 in data set [1] is over 10000 nM; in data set [2], over 30000 nM; in data set [3] it was over 30000 nM.
Take `CCCCCCNc1cc[n+](-c2ccccc2)c2c(-c3ccccc3)cc(OC)cc12`: the IC50 in data set [2] worked out at 240 nM. Further, the logP in data set [6] stood at 3.73.
As for `CCCCCC/N=c1\ccn(Cc2ccccc2)c2ccccc12`, the results for the half-inhibitory concentration (IC50) in data set [1] and in data set [2] were 1050 nM and 164 nM, respectively.
In the case of `CCCCCCC/N=c1\ccn(Cc2ccccc2)c2cc(Cl)ccc12`, the IC50 came to 249 nM in data set [1], 117 nM in data set [2] and 2500 nM in data set [3].
With `CNCCC/N=c1\ccn(Cc2cccc(Cl)c2)c2cc(Cl)ccc12`, in data set [2], the IC50 is over 30000 nM.
